Experimental data of several laboratories.
Compare with care: the assays were run in different laboratories.
Organism: Staphylococcus aureus
Read-out: microbial growth

SMILES | technique | strain | concentration | time | inhibition zone [mm]
CCOC(=O)C1=C(C)N2NC(c3ccccc3O)N(C(Cc3c[nH]c4ccccc34)C(=O)O)C2=NC1c1ccc(Cl)cc1 (stereo not shown) |  | ATCC25923 | 15 µg/mL | 24 h | 33
Cc1ccc2nc(-n3nc(C(C)C)c4c3-c3ccccc3C4=O)sc2c1 | well diffusion | NCIM5021 | 500 µg/mL |  | 13
COc1cc(C=Cc2cc(-c3ccc(N(C)C)cc3)nc(O)n2)ccc1O | disc diffusion | ATCC29213 | 250 µg/mL |  | 6
Cc1nn(-c2nc3ccccc3s2)c2c1C(=O)c1ccccc1-2 | well diffusion | NCIM5021 | 1000 µg/mL |  | 11
CC(C(=O)O)N1C2=NC(c3ccc(Cl)cc3)C3=C(OC(C)(C)OC3=O)N2NC1(C)c1ccccc1O (stereo not shown) |  | ATCC25923 | 15 µg/mL | 24 h | 24
CN[C@H](CC(C)C)C(=O)N[C@H]1C(=O)N[C@@H](CC(N)=O)C(=O)N[C@H]2C(=O)N[C@H]3C(=O)N[C@H](C(=O)N[C@H](C(=O)O)c4cc(O)cc(O)c4-c4cc3ccc4O)[C@H](O)c3ccc(c(Cl)c3)Oc3cc2cc(c3O[C@@H]2O[C@H](CO)[C@@H](O)[C@H](O)[C@H]2O[C@H]2C[C@](C)(N)[C@H](O)[C@H](C)O2)Oc2ccc(cc2Cl)[C@H]1O | disc diffusion | ATCC29213 | 31.2 µg/disc | 24 h | 18
CC(=O)C1=C(C)N2NC(C)(c3ccccc3O)N(C(Cc3c[nH]c4ccccc34)C(=O)O)C2=NC1c1ccc(Cl)cc1 (stereo not shown) |  | ATCC25923 | 15 µg/mL | 24 h | 33
COc1cc(C=CC(=O)CC(c2ccc(N(C)C)cc2)n2ccnc2)ccc1O (stereo not shown) | disc diffusion | ATCC29213 | 250 µg/mL |  | 9
COc1ccc2nc(-n3nc(C)c4c3-c3ccccc3C4=O)sc2c1 | well diffusion | NCIM5021 | 125 µg/mL |  | 11
CC[C@H]1OC(=O)[C@H](C)[C@@H](O[C@H]2C[C@@](C)(OC)[C@@H](O)[C@H](C)O2)[C@H](C)[C@@H](O[C@@H]2O[C@H](C)C[C@H](N(C)C)[C@H]2O)[C@](C)(O)C[C@@H](C)/C(=N\OCOCCOC)[C@H](C)[C@@H](O)[C@]1(C)O | disc diffusion | ATCC6538 | 20000 µg/mL | 24 h | 20
COc1cc(C=CC(=O)CC(c2ccc([N+](=O)[O-])cc2)n2ccnc2)ccc1O (stereo not shown) | disc diffusion | ATCC29213 | 250 µg/mL |  | 6
CC(C)c1nn(-c2nc3ccccc3s2)c2c1C(=O)c1ccccc1-2 | well diffusion | NCIM5021 | 1000 µg/mL |  | 12
CC(=O)C1=C(C)N2NC(c3ccccc3O)N(C(Cc3c[nH]c4ccccc34)C(=O)O)C2=NC1c1ccc(Cl)cc1 (stereo not shown) |  | ATCC25923 | 15 µg/mL | 24 h | 32
CC(C)c1nn(-c2nc3ccc(Br)cc3s2)c2c1C(=O)c1ccccc1-2 | well diffusion | NCIM5021 | 250 µg/mL |  | 11
CC1(C)S[C@@H]2[C@H](NC(=O)[C@H](N)c3ccc(O)cc3)C(=O)N2[C@H]1C(=O)O | disc diffusion | ATCC29213 | 250 µg/mL |  | 9.37
CCOC(=O)C1=C(C)N2NC(C)(c3ccccc3O)N(C(Cc3c[nH]c4ccccc34)C(=O)O)C2=NC1c1ccc(Cl)cc1 (stereo not shown) |  | ATCC25923 | 10 µg/mL | 24 h | 18
O=C(O)c1cn(C2CC2)c2cc(N3CCNCC3)c(F)cc2c1=O |  | SG511 | 1000 µg/mL |  | 18
N#Cc1c(-c2ccc(Cl)cc2)nc2n(c1=O)NC(c1ccccc1O)N2C(Cc1c[nH]c2ccccc12)C(=O)O (stereo not shown) |  | ATCC25923 | 15 µg/mL | 24 h | 32
Cc1ccc2nc(-n3nc(CC(C)C)c4c3-c3ccccc3C4=O)sc2c1 | well diffusion | NCIM5021 | 500 µg/mL |  | 11
